Series [1] addresses NS3 (Hepatitis C virus, UniProt A3EZJ3). The experiment in a line: Inhibitory activity against HCV NS3 protease. On the set-up: species or system Hepacivirus hominis. The gist of the method: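 Continuous assay with a single-chain NS3 serine protease carrying tethered NS4A. Values are reported as Ki*, the equilibrium constant that reflects the reversible covalent bond formed between the inhibitor ketone and the active-site serine, plus other enzyme–inhibitor contacts. Most inhibitors were tested as an inseparable mixture of two diastereomers at the P1 R-centre.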

The nature of series [2]: AUC in orally dosed rat. The class given is ADME, organism-based. To be noted: plasma, po.
The nature of series [3]: AUC in sc dosed rat. The class given is ADME, organism-based. As to conditions: plasma.
Series [4] can be described thus: Bioavailability in sc dosed rat. The class given is ADME, organism-based. To be noted: in vivo.
Series [5] in a line: Selectivity for HNE over HCV NS3 protease.
The nature of series [6]: Oral bioavailability in rat. The format is ADME, organism-based. As to conditions: in vivo.
Series [7] relates to Hepatitis C virus. The experiment in a line: Inhibition of HCV replication in a cellular replicon assay. The class given is functional, organism-based, Hepacivirus hominis. A general note: Replicon systems follow genome replication, usually without infectious particles.
Series [8] is described as follows: AUC in iv dosed rat. The format is ADME, organism-based. As to conditions: plasma.

The structures appear in SMILES notation. Numbered stars: 1 amine (or outer) side, 2 acyl side, 3 side chain; on linkers, the order of the positions; unused ones are H or OH. Square brackets hold non-standard residues; d marks the D form. Peptide text beside a SMILES is read from it. * marks the point of attachment. Hyp = O=C(O)[C@@H]1C[C@@H](O)CN1; X1 = CCCC(N[*:1])C(=O)C(=O)[*:2]; Chg = N[C@H](C(=O)O)C1CCCCC1; Phg = N[C@H](C(=O)O)c1ccccc1; Boc = CC(C)(C)OC(=O)*; tBu = CC(C)(C)*

Sequence of NS3 (A3EZJ3 whole entry): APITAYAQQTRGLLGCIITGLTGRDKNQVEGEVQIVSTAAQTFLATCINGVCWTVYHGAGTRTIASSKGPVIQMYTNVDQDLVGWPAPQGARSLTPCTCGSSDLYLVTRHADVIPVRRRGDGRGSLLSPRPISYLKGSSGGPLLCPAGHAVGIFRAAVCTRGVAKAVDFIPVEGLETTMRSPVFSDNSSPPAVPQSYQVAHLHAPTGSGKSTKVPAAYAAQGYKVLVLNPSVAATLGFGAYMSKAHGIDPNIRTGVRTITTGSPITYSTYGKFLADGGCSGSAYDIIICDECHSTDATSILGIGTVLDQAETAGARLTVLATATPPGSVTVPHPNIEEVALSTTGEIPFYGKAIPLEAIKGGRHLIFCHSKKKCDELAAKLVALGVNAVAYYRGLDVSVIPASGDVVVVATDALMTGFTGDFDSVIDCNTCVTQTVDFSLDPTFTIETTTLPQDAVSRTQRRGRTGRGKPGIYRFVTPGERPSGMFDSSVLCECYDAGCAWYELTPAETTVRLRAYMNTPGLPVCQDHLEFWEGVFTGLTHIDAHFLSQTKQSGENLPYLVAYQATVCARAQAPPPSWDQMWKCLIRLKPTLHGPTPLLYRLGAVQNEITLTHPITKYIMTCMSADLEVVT

Broadly, the Ki is a dissociation constant, usually derived from enzyme kinetics or from competition with a known ligand. For `CCCC(NC(=O)[C@@H]1C[C@@H]2CN1C(=O)[C@H](C1CCCCC1)NC(=O)Cc1cccc(c1)OCCCO2)C(=O)C(=O)NCC(=O)N[C@H](CO)c1ccccc1` (some centres not stated), the Ki in series [1] stood at 60 nM.

Compound `CCCC(NC(=O)[C@@H]1C[C@@H]2CN1C(=O)[C@H](C1CCCCC1)NC(=O)Cc1cccc(c1)OCCC(C)(C)O2)C(=O)C(=O)NCC(=O)NCc1ccccc1` (some centres not stated) came in with an inhibition constant (Ki) in series [1] of 269 nM. This Ki is about 4.5-fold higher than that of the compound before.

The compound `CCCC(NC(=O)[C@@H]1C[C@@H]2CN1C(=O)[C@H](C1CCCCC1)NC(=O)Cc1cccc(c1)OCCCO2)C(=O)C(=O)NCC(=O)N[C@H](C(=O)OC(C)(C)C)c1ccccc1` (some centres not stated) gave a Ki in series [1] of 44 nM.

In the case of `CCCC(NC(=O)[C@@H]1C[C@@H](OC(C)(C)C)CN1C(=O)[C@@H](NC(=O)OC(C)(C)C)C1CCCCC1)C(=O)C(=O)NCC(=O)N[C@H](C(N)=O)c1ccccc1` (some centres not stated) (Boc-[Chg][Hyp](tBu)[X1]G[Phg]-NH2), the affinity in series [1], expressed as Ki, was 220 nM.

For the compound `CCCC(NC(=O)[C@@H]1C[C@@H]2CN1C(=O)[C@H](C1CCCCC1)NC(=O)Cc1cccc(c1)OCCCO2)C(=O)C(=O)O` (some centres not stated), the Ki in series [1] was 6100 nM.

For `CCCC(NC(=O)[C@@H]1C[C@@H]2CN1C(=O)[C@H](C1CCCCC1)NC(=O)Cc1cccc(c1)OCCCO2)C(=O)C(=O)NCC(=O)OCc1ccccc1` (some centres not stated), the Ki in series [1] was 430 nM.

As a reminder, the AUC is the area under the concentration-time curve, a measure of exposure. A higher AUC goes with high exposure. For orientation: bioavailability means the share of a dose that reaches the circulation, judged against a reference dose that is usually intravenous. A lower bioavailability goes with little systemic uptake. As usually defined, the IC50 is the point on the concentration scale where inhibition reaches its midpoint. A lower IC50 goes with greater potency. Take `CCCC(NC(=O)[C@@H]1C[C@@H]2CN1C(=O)[C@H](C1CCCCC1)NC(=O)Cc1cccc(c1)OCCC(C)(C)O2)C(=O)C(=O)NCC(=O)N[C@H](C(=O)N(C)C)c1ccccc1` (some centres not stated): in series [1], the Ki turned out to be 6 nM. In addition, the AUC in series [2] stood at 0.46 µM·h; in series [3] it was 16.5 µM·h; in series [8], 2.2 µM·h. For the same compound, the results for the bioavailability in series [4] and in series [6] were 77% and 2.1%, respectively. The Ratio Ki in series [5] came out at 107. Moreover, in series [7], half-maximal inhibition (IC50) required 130 nM.

As for `CCCC(NC(=O)[C@@H]1C[C@@H]2CN1C(=O)[C@H](C1CCCCC1)NC(=O)Cc1cccc(c1)OCCCO2)C(=O)C(=O)NCC(=O)NCc1ccccc1` (some centres not stated), the affinity in series [1], expressed as Ki, was 1100 nM.

Compound `CCCC(NC(=O)[C@@H]1C[C@@H]2CN1C(=O)[C@H](C1CCCCC1)NC(=O)Cc1cccc(c1)OCCCO2)C(=O)C(=O)NCC(=O)N[C@H](C#N)c1ccccc1` (some centres not stated) returned an inhibition constant (Ki) in series [1] of 310 nM.

On to `C=CCNC(=O)C(=O)C(CCC)NC(=O)[C@@H]1C[C@@H]2CN1C(=O)[C@H](C1CCCCC1)NC(=O)Cc1cccc(c1)OCCCO2` (some centres not stated), for which affinity in series [1] was put at a Ki of 10000 nM.

In series [1], `CCCC(NC(=O)[C@@H]1C[C@@H]2CN1C(=O)[C@H](C1CCCCC1)NC(=O)Cc1cccc(c1)OCCCO2)C(=O)C(=O)NC` (some centres not stated) displayed a Ki of 9900 nM.

For `CCCC(NC(=O)[C@@H]1C[C@@H]2CN1C(=O)[C@H](C1Cc3ccccc3C1)NC(=O)Cc1cccc(c1)OCCC(C)(C)O2)C(=O)C(=O)NCC(=O)N[C@H](C(=O)N(C)C)c1ccccc1` (some centres not stated), the Ki in series [1] was 40 nM.

Take `CCCC(NC(=O)[C@@H]1C[C@@H]2CN1C(=O)[C@H](C1CCCCC1)NC(=O)Cc1cccc(c1)OCCC(C)(C)O2)C(=O)C(=O)NCC(=O)N[C@H](C(=O)OC(C)(C)C)c1ccccc1` (some centres not stated): the affinity in series [1], expressed as Ki, was 16 nM.

For the compound `CCCC(NC(=O)[C@@H]1C[C@@H]2CN1C(=O)[C@H](C(C)C)NC(=O)Cc1cccc(c1)OCCC(C)(C)O2)C(=O)C(=O)NCC(=O)N[C@H](C(=O)N(C)C)c1ccccc1` (some centres not stated), in series [1], the Ki was 19 nM.

As to `CCCC(NC(=O)[C@@H]1C[C@@H]2CN1C(=O)[C@H](c1ccccc1)NC(=O)Cc1cccc(c1)OCCC(C)(C)O2)C(=O)C(=O)NCC(=O)N[C@H](C(=O)N(C)C)c1ccccc1` (some centres not stated), the inhibitory constant (Ki) in series [1] was 46 nM.

Regarding `CCCC(NC(=O)[C@@H]1C[C@@H]2CN1C(=O)[C@H](C1CCCCC1)NC(=O)Cc1cccc(c1)OCCC(C)(C)O2)C(=O)C(=O)NCC(=O)O` (some centres not stated), affinity in series [1] was put at a Ki of 720 nM. This Ki lies about 16-fold higher than the previous one.

Consider `CCCC(NC(=O)[C@@H]1C[C@@H]2CN1C(=O)[C@H](C1CCCCC1)NC(=O)Cc1cccc(c1)OCCCO2)C(=O)C(=O)NCC(=O)O` (some centres not stated), for which the Ki in series [1] was 7400 nM.

Turning to `CCCC(NC(=O)[C@@H]1C[C@@H]2CN1C(=O)[C@H](C(C)(C)C)NC(=O)Cc1cccc(c1)OCCC(C)(C)O2)C(=O)C(=O)NCC(=O)N[C@H](C(=O)N(C)C)c1ccccc1` (some centres not stated), the affinity in series [1] corresponds to a Ki of 17 nM. For the same compound, the Ratio Ki in series [5] amounted to 306. Besides, inhibition in series [7] was half-maximal at 200 nM (IC50).

Turning to `CCC[C@H](NC(=O)[C@@H]1C[C@@H]2CN1C(=O)[C@H](C1CCCCC1)NC(=O)Cc1cccc(c1)OCCCO2)C(=O)C(=O)NCC(=O)N[C@H](C(=O)N(C)C)c1ccccc1`, in series [1], the Ki was found to be 8 nM. The AUC amounted to 1.5 µM·h in series [2], 41.6 µM·h in series [3] and 23.1 µM·h in series [8]. Moreover, the bioavailability in series [4] was determined as 90%; in series [6], 3%. For the same compound, in series [5], the Ratio Ki is 46. In addition, it took 400 nM to reach half-maximal inhibition in series [7] (IC50).

In the case of `CCCC(NC(=O)[C@@H]1C[C@@H]2CN1C(=O)[C@H](C1CCCCC1)NC(=O)Cc1cccc(c1)OCCC(C)(C)O2)C(=O)C(N)=O` (some centres not stated), the affinity in series [1] corresponds to a Ki of 220 nM. Moreover, the AUC in series [2] was found to be 0.3 µM·h.

`CCCC(NC(=O)[C@@H]1C[C@@H]2CN1C(=O)[C@H](C1CCCCC1)NC(=O)Cc1cccc(c1)OCCCO2)C(=O)C(=O)NCC(=O)N[C@H](C(=O)O)c1ccccc1` (some centres not stated) gave a Ki in series [1] of 10 nM.

Take `CCCC(NC(=O)[C@@H]1C[C@@H]2CN1C(=O)[C@H](C(C)CC)NC(=O)Cc1cccc(c1)OCCC(C)(C)O2)C(=O)C(=O)NCC(=O)N[C@H](C(=O)N(C)C)c1ccccc1` (some centres not stated): in series [1], the Ki turned out to be 70 nM. This Ki lies about 7-fold higher than the previous one.

As for `CCC[C@@H](NC(=O)[C@@H]1C[C@@H]2CN1C(=O)[C@H](C1CCCCC1)NC(=O)Cc1cccc(c1)OCCCO2)C(=O)C(=O)NCC(=O)N[C@H](C(=O)N(C)C)c1ccccc1`, in series [1], the Ki was 500 nM.

In turn, `CCCC(NC(=O)[C@@H]1C[C@@H]2CN1C(=O)[C@H](C1CCCCC1)NC(=O)Cc1cccc(c1)OCCC(C)(C)O2)C(=O)C(=O)NCC(=O)OCc1ccccc1` (some centres not stated) had a Ki in series [1] of 88 nM.

In turn, `C=CCNC(=O)C(=O)C(CCC)NC(=O)[C@@H]1C[C@@H]2CN1C(=O)[C@H](C1CCCCC1)NC(=O)Cc1cccc(c1)OCCC(C)(C)O2` (some centres not stated) displayed a Ki in series [1] of 530 nM. Further, the AUC was 26.3 µM·h in series [2], 34.7 µM·h in series [3] and 13.6 µM·h in series [8]. Also, the bioavailability in series [6] was found to be 97%. For the same compound, the IC50 in series [7] is 400 nM.

For the origin of these results see ChEMBL document CHEMBL1149387, “Novel potent hepatitis C virus NS3 serine protease inhibitors derived from proline-based macrocycles” (J Med Chem, 2006).
